In ChEMBL document CHEMBL5303300, “EUbOPEN Chemogenomics Library - Multiplex” (2023):
Where “and” joins values, the source holds several entries; their conditions need not be identical. Equal values may be shown once.

System: Fibroblast
Assay: Multiplex assay against human fibroblast
Type: toxicity, cell-based
Details: number of replicates 2
How it was run: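 Phenotypes for tubulin, mitochondrial mass and membrane permeability are expressed as per cents of healthy-nucleus cells. Cells were stained live at seeding with Hoechst33342, BioTracker Green Microtubule Cytoskeleton Dye, MitoTracker Red and Annexin V Alexa Fluor 680, then imaged after compound addition on a CQ1 microscope at 37°C and 5% CO2. Machine-learning gating in CellPathfinder separated Hoechst high-intensity objects from normal cells, divided normal cells by nuclear state (healthy, pyknosed, fragmented) and divided pyknosed cells into mitotic or apoptotic.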

[1] = 12 h, 1 µM, compound concentration 1 uM
[2] = 12 h, 10 µM, compound concentration 10 uM
[3] = 24 h, 1 µM, compound concentration 1 uM
[4] = 24 h, 10 µM, compound concentration 10 uM
[5] = 48 h, 1 µM, compound concentration 1 uM
[6] = 48 h, 10 µM, compound concentration 10 uM

SMILES: CN(C)C/C=C/C(=O)Nc1ccc(C(=O)Nc2cccc(Nc3ncc(Cl)c(-c4c[nH]c5ccccc45)n3)c2)cc1
- Population Apoptotic (%) [1]: 47% and 41%
- Population Fragmented Nuclei (%) [1]: 6% and 9%
- Population Healthy Nuclei (%) [1]: 61% and 63%
- Population Hoechst High Intensity Objects (%) [1]: 0%
- Population Membrane Permeable-Phenotype (%) [1]: 6%
- Population Mitochondria Different-Phenotype (%) [1]: 9% and 8%
- Population Mitotic Cells (%) [1]: 52% and 58%
- Population Normal (%) [1]: 99%
- Population Pyknosed Nuclei (%) [1]: 32% and 26%
- Population Tubulin-Different-Phenotype (%) [1]: 29% and 25%
- Total Cell Count [1]: 144 and 155
- Population Apoptotic (%) [2]: 50% and 66%
- Population Fragmented Nuclei (%) [2]: 21% and 12%
- Population Healthy Nuclei (%) [2]: 41% and 42%
- Population Hoechst High Intensity Objects (%) [2]: 0%
- Population Membrane Permeable-Phenotype (%) [2]: 21% and 22%
- Population Mitochondria Different-Phenotype (%) [2]: 10% and 4%
- Population Mitotic Cells (%) [2]: 50% and 33%
- Population Normal (%) [2]: 99%
- Population Pyknosed Nuclei (%) [2]: 36% and 44%
- Population Tubulin-Different-Phenotype (%) [2]: 77% and 63%
- Total Cell Count [2]: 180 and 169
- Population Apoptotic (%) [3]: 62% and 51%
- Population Fragmented Nuclei (%) [3]: 12% and 10%
- Population Healthy Nuclei (%) [3]: 54% and 55%
- Population Hoechst High Intensity Objects (%) [3]: 0%
- Population Membrane Permeable-Phenotype (%) [3]: 13% and 5%
- Population Mitochondria Different-Phenotype (%) [3]: 12% and 11%
- Population Mitotic Cells (%) [3]: 37% and 48%
- Population Normal (%) [3]: 100%
- Population Pyknosed Nuclei (%) [3]: 32% and 35%
- Population Tubulin-Different-Phenotype (%) [3]: 37% and 33%
- Total Cell Count [3]: 132 and 140
- Population Apoptotic (%) [4]: 79% and 84%
- Population Fragmented Nuclei (%) [4]: 12% and 22%
- Population Healthy Nuclei (%) [4]: 31%
- Population Hoechst High Intensity Objects (%) [4]: 1% and 0%
- Population Membrane Permeable-Phenotype (%) [4]: 23% and 16%
- Population Mitotic Cells (%) [4]: 20% and 15%
- Population Normal (%) [4]: 98% and 99%
- Population Pyknosed Nuclei (%) [4]: 55% and 46%
- Population Tubulin-Different-Phenotype (%) [4]: 50% and 74%
- Total Cell Count [4]: 167 and 178
- Population Apoptotic (%) [5]: 72% and 74%
- Population Fragmented Nuclei (%) [5]: 15%
- Population Healthy Nuclei (%) [5]: 55% and 50%
- Population Hoechst High Intensity Objects (%) [5]: 0%
- Population Membrane Permeable-Phenotype (%) [5]: 11% and 5%
- Population Mitochondria Different-Phenotype (%) [5]: 7% and 8%
- Population Mitotic Cells (%) [5]: 27% and 25%
- Population Normal (%) [5]: 100%
- Population Pyknosed Nuclei (%) [5]: 29% and 34%
- Population Tubulin-Different-Phenotype (%) [5]: 39% and 26%
- Total Cell Count [5]: 124 and 149
- Population Apoptotic (%) [6]: 93%
- Population Fragmented Nuclei (%) [6]: 32% and 24%
- Population Healthy Nuclei (%) [6]: 20% and 19%
- Population Hoechst High Intensity Objects (%) [6]: 2% and 0%
- Population Membrane Permeable-Phenotype (%) [6]: 25% and 18%
- Population Mitochondria Different-Phenotype (%) [6]: 6% and 5%
- Population Mitotic Cells (%) [6]: 6%
- Population Normal (%) [6]: 97% and 99%
- Population Pyknosed Nuclei (%) [6]: 46% and 56%
- Population Tubulin-Different-Phenotype (%) [6]: 65% and 68%
- Total Cell Count [6]: 220 and 196

SMILES: CCCCOc1c(C(=O)c2c(F)cc(C)cc2F)c[nH]c2nncc1-2
- Population Apoptotic (%) [1]: 52% and 40%
- Population Fragmented Nuclei (%) [1]: 11% and 8%
- Population Healthy Nuclei (%) [1]: 61% and 73%
- Population Hoechst High Intensity Objects (%) [1]: 0%
- Population Membrane Permeable-Phenotype (%) [1]: 8% and 5%
- Population Mitochondria Different-Phenotype (%) [1]: 0%
- Population Mitotic Cells (%) [1]: 47% and 60%
- Population Normal (%) [1]: 100%
- Population Pyknosed Nuclei (%) [1]: 27% and 18%
- Population Tubulin-Different-Phenotype (%) [1]: 21% and 12%
- Total Cell Count [1]: 200 and 276
- Population Apoptotic (%) [2]: 57% and 64%
- Population Fragmented Nuclei (%) [2]: 10% and 8%
- Population Healthy Nuclei (%) [2]: 64% and 57%
- Population Hoechst High Intensity Objects (%) [2]: 0%
- Population Membrane Permeable-Phenotype (%) [2]: 2% and 8%
- Population Mitochondria Different-Phenotype (%) [2]: 1% and 0%
- Population Mitotic Cells (%) [2]: 42% and 35%
- Population Normal (%) [2]: 99%
- Population Pyknosed Nuclei (%) [2]: 25% and 33%
- Population Tubulin-Different-Phenotype (%) [2]: 22% and 19%
- Total Cell Count [2]: 271 and 238
- Population Apoptotic (%) [3]: 50% and 43%
- Population Fragmented Nuclei (%) [3]: 14% and 7%
- Population Healthy Nuclei (%) [3]: 55% and 66%
- Population Hoechst High Intensity Objects (%) [3]: 0%
- Population Membrane Permeable-Phenotype (%) [3]: 7%
- Population Mitochondria Different-Phenotype (%) [3]: 0% and 1%
- Population Mitotic Cells (%) [3]: 49% and 56%
- Population Normal (%) [3]: 100%
- Population Pyknosed Nuclei (%) [3]: 29% and 25%
- Population Tubulin-Different-Phenotype (%) [3]: 26% and 11%
- Total Cell Count [3]: 193 and 267
- Population Apoptotic (%) [4]: 81% and 68%
- Population Fragmented Nuclei (%) [4]: 10%
- Population Healthy Nuclei (%) [4]: 64% and 51%
- Population Hoechst High Intensity Objects (%) [4]: 0%
- Population Membrane Permeable-Phenotype (%) [4]: 4%
- Population Mitochondria Different-Phenotype (%) [4]: 1%
- Population Mitotic Cells (%) [4]: 18% and 31%
- Population Normal (%) [4]: 99% and 100%
- Population Pyknosed Nuclei (%) [4]: 25% and 37%
- Population Tubulin-Different-Phenotype (%) [4]: 27% and 18%
- Total Cell Count [4]: 281 and 247
- Population Apoptotic (%) [5]: 66% and 59%
- Population Fragmented Nuclei (%) [5]: 18% and 9%
- Population Healthy Nuclei (%) [5]: 53% and 64%
- Population Hoechst High Intensity Objects (%) [5]: 1% and 0%
- Population Membrane Permeable-Phenotype (%) [5]: 14% and 11%
- Population Mitochondria Different-Phenotype (%) [5]: 0%
- Population Mitotic Cells (%) [5]: 33% and 40%
- Population Normal (%) [5]: 98% and 100%
- Population Pyknosed Nuclei (%) [5]: 27% and 26%
- Population Tubulin-Different-Phenotype (%) [5]: 38% and 17%
- Total Cell Count [5]: 197 and 276
- Population Apoptotic (%) [6]: 76% and 77%
- Population Fragmented Nuclei (%) [6]: 11% and 12%
- Population Healthy Nuclei (%) [6]: 46% and 64%
- Population Hoechst High Intensity Objects (%) [6]: 0%
- Population Mitochondria Different-Phenotype (%) [6]: 0% and 1%
- Population Mitotic Cells (%) [6]: 23% and 22%
- Population Normal (%) [6]: 99% and 100%
- Population Pyknosed Nuclei (%) [6]: 42% and 22%
- Population Tubulin-Different-Phenotype (%) [6]: 45% and 39%
- Total Cell Count [6]: 261 and 279

SMILES: CS(=O)(=O)c1ccc(NC(=O)c2cccc(COc3ccc(Br)cc3CNCCO)c2)c(Cl)c1.O=CO
- Population Apoptotic (%) [1]: 47% and 51%
- Population Fragmented Nuclei (%) [1]: 11%
- Population Healthy Nuclei (%) [1]: 64% and 70%
- Total Cell Count [1]: 184 and 209
- Population Apoptotic (%) [2]: 56%
- Population Fragmented Nuclei (%) [2]: 22% and 14%
- Population Healthy Nuclei (%) [2]: 58% and 59%
- Total Cell Count [2]: 327 and 259
- Population Apoptotic (%) [3]: 61% and 71%
- Population Fragmented Nuclei (%) [3]: 11%
- Population Healthy Nuclei (%) [3]: 60% and 68%
- Population Pyknosed Nuclei (%) [3]: 19%
- Total Cell Count [3]: 187 and 198
- Population Apoptotic (%) [4]: 57% and 85%
- Population Fragmented Nuclei (%) [4]: 15% and 18%
- Population Healthy Nuclei (%) [4]: 65% and 64%
- Total Cell Count [4]: 227 and 235
- Population Apoptotic (%) [5]: 76% and 80%
- Population Fragmented Nuclei (%) [5]: 16% and 17%
- Population Healthy Nuclei (%) [5]: 64% and 70%
- Population Pyknosed Nuclei (%) [5]: 19%
- Total Cell Count [5]: 178 and 216
- Population Apoptotic (%) [6]: 85% and 87%
- Population Fragmented Nuclei (%) [6]: 16% and 13%
- Population Healthy Nuclei (%) [6]: 70% and 72%
- Population Pyknosed Nuclei (%) [6]: 14%
- Total Cell Count [6]: 211 and 226
